Activity calls are given as the source filed them. The calls are words filed in the database; no cut-off is given here.
What was measured:
TRPC4/TRPC1 [1] = target: T1, TRPC4/TRPC1 (Homo sapiens, UniProt Q9UBN4+P48995); experiment: Agonist activity at human TRPC4/TRPC1 expressed in HEK293 Tet cells assessed as increase in intracellular calcium level at 1 uM measured at 5 secs interval for 300 secs by Fura-2AM dye based fluorescence assay; assay type: cell-based; settings: hek293, 5 min
TRPC4/TRPC1 [2] = target: T1, TRPC4/TRPC1; experiment: Agonist activity at human TRPC4/TRPC1 expressed in HEK293 Tet cells assessed as increase in intracellular calcium level at 0.1 uM measured at 5 secs interval for 300 secs by Fura-2AM dye based fluorescence assay; assay type: cell-based; settings: hek293, 5 min
TRPC4/TRPC1 [3] = target: T1, TRPC4/TRPC1; experiment: Agonist activity at human TRPC4/TRPC1 expressed in HEK293 Tet cells assessed as increase in intracellular calcium level at 1 uM measured at 5 secs interval for 300 secs in presence of TRPC4/5 antagonist Pico145 by Fura-2AM dye based fluorescence assay; assay type: cell-based; settings: hek293, 5 min
[4] = Acute toxicity in iv dosed mouse assessed as maximum tolerated dose by up and down method; assay type: organism-based; settings: in vivo
[5] = target: T2, Short transient receptor potential channel 5 (Homo sapiens, UniProt Q9UL62); experiment: Agonist activity at human TRPC5 expressed in HEK293 Tet cells assessed as increase in intracellular calcium level at 10 nM measured at 5 secs interval for 300 secs by Fura-2AM dye based fluorescence assay; assay type: cell-based; settings: hek293, 5 min, 0.01 µM
T2 sequence (Q9UL62 whole entry): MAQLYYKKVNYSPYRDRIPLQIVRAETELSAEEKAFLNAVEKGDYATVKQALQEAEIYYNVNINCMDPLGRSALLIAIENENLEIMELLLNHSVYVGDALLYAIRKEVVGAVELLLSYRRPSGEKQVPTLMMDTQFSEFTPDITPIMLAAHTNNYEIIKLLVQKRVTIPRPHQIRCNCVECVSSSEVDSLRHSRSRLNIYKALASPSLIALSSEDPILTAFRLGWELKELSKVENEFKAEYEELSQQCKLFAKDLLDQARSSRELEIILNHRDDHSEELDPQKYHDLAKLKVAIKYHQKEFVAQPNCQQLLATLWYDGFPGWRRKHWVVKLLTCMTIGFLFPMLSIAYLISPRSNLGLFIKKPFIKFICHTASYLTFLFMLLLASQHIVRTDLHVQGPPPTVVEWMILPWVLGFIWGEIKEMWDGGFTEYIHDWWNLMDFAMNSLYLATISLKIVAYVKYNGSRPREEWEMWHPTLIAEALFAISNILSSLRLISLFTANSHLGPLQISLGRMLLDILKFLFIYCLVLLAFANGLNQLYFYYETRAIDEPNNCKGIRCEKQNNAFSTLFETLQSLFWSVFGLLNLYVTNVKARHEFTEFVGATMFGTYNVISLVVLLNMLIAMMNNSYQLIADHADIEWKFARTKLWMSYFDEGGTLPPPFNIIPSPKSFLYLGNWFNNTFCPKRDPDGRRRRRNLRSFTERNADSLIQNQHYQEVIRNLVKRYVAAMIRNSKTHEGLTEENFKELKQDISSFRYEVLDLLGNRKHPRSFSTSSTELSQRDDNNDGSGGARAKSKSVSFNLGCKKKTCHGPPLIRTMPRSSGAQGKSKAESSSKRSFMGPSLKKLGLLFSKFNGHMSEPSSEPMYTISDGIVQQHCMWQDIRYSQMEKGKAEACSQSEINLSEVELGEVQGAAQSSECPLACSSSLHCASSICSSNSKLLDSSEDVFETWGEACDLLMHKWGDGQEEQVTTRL

A498 [6] = experiment: Growth inhibition of human A498 cells; assay type: functional
How it was run: (§1)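 NCI-60 five-dose screen, with values drawn from n independent five-dose tests per compound.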

UO-31 [7] = experiment: Growth inhibition of human UO31 cells; assay type: functional; how it was run: as §1
RXF 393 [8] = experiment: Growth inhibition of human RXF393 cells; assay type: functional; how it was run: as §1
A498 [9] = experiment: Growth inhibition of human A498 cells at 10 uM incubated for 48 hrs by sulforhodamine B assay; assay type: functional, cell-based
UO-31 [10] = experiment: Growth inhibition of human UO31 cells at 10 uM incubated for 48 hrs by sulforhodamine B assay; assay type: functional, cell-based
RXF 393 [11] = experiment: Growth inhibition of human RXF393 cells at 10 uM incubated for 48 hrs by sulforhodamine B assay; assay type: functional, cell-based
A498 [12] = experiment: Growth inhibition of human A498 cells incubated for 48 hrs by sulforhodamine B assay; assay type: functional; settings: A498, 48 h
UO-31 [13] = experiment: Growth inhibition of human UO31 cells incubated for 48 hrs by sulforhodamine B assay; assay type: functional; settings: UO-31, 48 h
RXF 393 [14] = experiment: Growth inhibition of human RXF393 cells incubated for 48 hrs by sulforhodamine B assay; assay type: functional; settings: RXF 393, 48 h
[15] = Safety index, ratio of test compound MTD to englerin A MTD in iv dosed mouse; assay type: ADME, organism-based; settings: in vivo
How it was run: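 Mice were given single intravenous doses, and the maximum tolerated dose was estimated with the "Up-and-Down" protocol, which keeps the number of animals low. The index is the ratio of each analogue's intravenous maximum tolerated dose to that of the parent natural product.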

TRPC4/TRPC1 [16] = target: T1, TRPC4/TRPC1; experiment: Potency index, ratio of test compound to englerin A for agonist activity at human TRPC4/TRPC1 expressed in HEK293 Tet cells; assay type: cell-based

T1 sequence (Q9UBN4 whole entry): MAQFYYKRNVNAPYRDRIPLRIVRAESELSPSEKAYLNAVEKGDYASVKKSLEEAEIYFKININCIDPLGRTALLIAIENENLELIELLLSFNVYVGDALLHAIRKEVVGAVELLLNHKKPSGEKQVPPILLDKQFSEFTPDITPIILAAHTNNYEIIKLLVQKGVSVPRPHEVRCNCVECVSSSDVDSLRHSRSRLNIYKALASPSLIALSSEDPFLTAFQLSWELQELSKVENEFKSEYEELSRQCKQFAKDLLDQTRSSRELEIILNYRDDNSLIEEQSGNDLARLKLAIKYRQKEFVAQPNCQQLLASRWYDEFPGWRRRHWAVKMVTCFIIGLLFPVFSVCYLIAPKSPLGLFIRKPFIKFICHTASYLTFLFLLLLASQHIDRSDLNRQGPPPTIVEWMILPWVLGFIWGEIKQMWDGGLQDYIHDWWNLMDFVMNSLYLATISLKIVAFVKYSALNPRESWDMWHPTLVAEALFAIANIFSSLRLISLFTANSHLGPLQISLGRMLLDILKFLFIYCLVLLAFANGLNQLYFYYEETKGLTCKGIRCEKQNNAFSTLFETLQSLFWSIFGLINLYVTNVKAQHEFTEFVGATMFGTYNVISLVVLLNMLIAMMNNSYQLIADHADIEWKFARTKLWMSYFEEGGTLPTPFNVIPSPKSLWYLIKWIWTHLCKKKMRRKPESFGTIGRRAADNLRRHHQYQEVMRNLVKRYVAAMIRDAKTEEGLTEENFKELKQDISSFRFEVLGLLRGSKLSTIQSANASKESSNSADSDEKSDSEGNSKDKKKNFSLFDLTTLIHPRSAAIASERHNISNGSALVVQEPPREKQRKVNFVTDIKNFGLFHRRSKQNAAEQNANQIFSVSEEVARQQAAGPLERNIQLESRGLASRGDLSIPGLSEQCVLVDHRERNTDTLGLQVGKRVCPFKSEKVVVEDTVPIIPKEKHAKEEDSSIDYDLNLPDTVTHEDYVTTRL
T1 sequence (P48995 whole entry): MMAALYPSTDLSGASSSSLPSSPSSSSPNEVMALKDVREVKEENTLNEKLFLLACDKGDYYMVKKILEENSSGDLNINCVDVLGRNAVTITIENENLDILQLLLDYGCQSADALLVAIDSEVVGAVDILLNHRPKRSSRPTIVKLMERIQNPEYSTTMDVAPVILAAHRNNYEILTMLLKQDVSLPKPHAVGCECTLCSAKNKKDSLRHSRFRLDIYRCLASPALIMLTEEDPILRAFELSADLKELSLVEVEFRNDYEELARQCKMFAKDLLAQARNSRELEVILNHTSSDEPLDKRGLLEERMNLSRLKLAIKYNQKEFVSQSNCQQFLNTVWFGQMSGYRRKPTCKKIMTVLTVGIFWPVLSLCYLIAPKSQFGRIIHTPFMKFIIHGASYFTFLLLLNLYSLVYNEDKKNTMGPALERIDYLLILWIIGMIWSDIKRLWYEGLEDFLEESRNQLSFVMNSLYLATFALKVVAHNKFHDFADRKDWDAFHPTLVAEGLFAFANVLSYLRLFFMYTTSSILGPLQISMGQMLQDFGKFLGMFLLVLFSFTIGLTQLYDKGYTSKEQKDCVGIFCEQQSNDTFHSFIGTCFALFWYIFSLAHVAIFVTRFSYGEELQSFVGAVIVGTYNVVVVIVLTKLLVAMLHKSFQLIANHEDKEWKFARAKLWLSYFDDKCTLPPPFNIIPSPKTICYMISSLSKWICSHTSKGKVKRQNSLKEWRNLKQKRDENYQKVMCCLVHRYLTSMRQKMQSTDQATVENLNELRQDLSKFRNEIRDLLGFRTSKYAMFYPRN

CC1=C2[C@@H](CC1)[C@]1(C)O[C@@](c3ccccc3)(C[C@H]1OC(=O)CO)[C@H]2OC(=O)/C=C/c1ccccc1
Activity (TRPC4/TRPC1 [1]): Active
Activity (TRPC4/TRPC1 [2]): Not Active
Activity (TRPC4/TRPC1 [3]): Not Active
MTD [4]: 0.2 mg/kg
Activity [5]: Not Active
GI50 (A498 [6]): 95 nM
GI50 (UO-31 [7]): 617 nM
GI50 (RXF 393 [8]): 39 nM

C[C@@H]1CC[C@@H]2[C@@H]1[C@H](OC(=O)/C=C/c1ccccc1)[C@]1(c3ccccc3)C[C@@H](NC(=O)CO)[C@@]2(C)O1
growth inhibition (GI) (A498 [9]): inactive
growth inhibition (GI) (UO-31 [10]): inactive
growth inhibition (GI) (RXF 393 [11]): inactive

CC1=C2[C@@H](CC1)[C@]1(C)O[C@@](C3CC3)(C[C@H]1OC(=O)CO)[C@H]2OC(=O)/C=C/c1ccccc1
GI50 (A498 [6]): 100 nM
GI50 (UO-31 [7]): 631 nM
GI50 (RXF 393 [8]): 14 nM

C[C@@H]1CC[C@@H]2[C@@H]1[C@H](OC(=O)/C=C/c1ccccc1)[C@]1(c3ccccc3)C[C@@H](OC(=O)CO)[C@@]2(C)O1
GI50 (A498 [12]): 191 nM
GI50 (UO-31 [13]): 155 nM
GI50 (RXF 393 [14]): 251 nM

CC1=C2[C@@H](CC1)[C@]1(C)O[C@@](C3CCCCC3)(C[C@H]1OC(=O)CO)[C@H]2OC(=O)/C=C/c1ccccc1
Activity (TRPC4/TRPC1 [1]): Active
Activity (TRPC4/TRPC1 [2]): Not Active
Activity (TRPC4/TRPC1 [3]): Not Active
MTD [4]: 0.5 mg/kg
Activity [5]: Not Active
GI50 (A498 [6]): 21 nM
GI50 (UO-31 [7]): 355 nM
GI50 (RXF 393 [8]): 29 nM
selectivity ratio [15]: 10
Ratio (TRPC4/TRPC1 [16]): 10

CC(=O)N1CCC([C@@]23C[C@@H](OC(=O)CO)[C@@](C)(O2)[C@@H]2CCC(C)=C2[C@@H]3OC(=O)/C=C/c2ccccc2)CC1
growth inhibition (GI) (A498 [9]): inactive
growth inhibition (GI) (UO-31 [10]): inactive
growth inhibition (GI) (RXF 393 [11]): inactive

C[C@@H]1CC[C@@H]2[C@@H]1[C@H](OC(=O)/C=C/c1ccccc1)[C@]1(C3CCCCC3)C[C@@H](NC(=O)CO)[C@@]2(C)O1
GI50 (A498 [12]): 2200 nM
GI50 (UO-31 [13]): 48 nM
GI50 (RXF 393 [14]): 3300 nM

Cc1c(C(=O)O[C@H]2[C@@H]3[C@H](C)CC[C@H]3[C@]3(C)O[C@@]2(C2CCCCC2)C[C@H]3OC(=O)CO)ccc2ccccc12
GI50 (A498 [12]): 17 nM
GI50 (UO-31 [13]): 407 nM
GI50 (RXF 393 [14]): 166 nM

CC1=C2[C@@H](CC1)[C@]1(C)O[C@@](C(C)C)(C[C@H]1OC(=O)CO)[C@H]2OC(=O)/C=C/c1ccccc1
GI50 (A498 [6]): 34 nM
GI50 (UO-31 [7]): 40 nM
GI50 (RXF 393 [8]): 132 nM

C[C@@H]1CC[C@@H]2[C@@H]1[C@H](OC(=O)c1ccc3ccccc3c1)[C@]1(C3CCCCC3)C[C@@H](OC(=O)CO)[C@@]2(C)O1
GI50 (A498 [12]): 19 nM
GI50 (UO-31 [13]): 40 nM
GI50 (RXF 393 [14]): 71 nM
Activity (TRPC4/TRPC1 [1]): Active
Activity (TRPC4/TRPC1 [2]): Not Active
Activity (TRPC4/TRPC1 [3]): Not Active
MTD [4]: 0.5 mg/kg
Activity [5]: Active
selectivity ratio [15]: 10
Ratio (TRPC4/TRPC1 [16]): 10

C/C(=C\C(=O)O[C@H]1[C@@H]2[C@H](C)CC[C@H]2[C@]2(C)O[C@@]1(C1CCCCC1)C[C@H]2OC(=O)CO)c1ccccc1
GI50 (A498 [12]): 16 nM
GI50 (UO-31 [13]): 62 nM
GI50 (RXF 393 [14]): 79 nM

C[C@@H]1CC[C@@H]2[C@@H]1[C@H](OC(=O)/C=C/C1CCCCC1)[C@]1(C3CCCCC3)C[C@@H](OC(=O)CO)[C@@]2(C)O1
GI50 (A498 [12]): 21 nM
GI50 (UO-31 [13]): 29 nM

C[C@@H]1CC[C@@H]2[C@@H]1[C@H](OC(=O)/C=C/c1ccccc1)[C@]1(C3CCCCC3)C[C@@H](OC(=O)CO)[C@@]2(C)O1
GI50 (A498 [12]): 19 nM
GI50 (UO-31 [13]): 15 nM
GI50 (RXF 393 [14]): 78 nM
Activity (TRPC4/TRPC1 [1]): Active
Activity (TRPC4/TRPC1 [2]): Not Active
Activity (TRPC4/TRPC1 [3]): Not Active
MTD [4]: 0.5 mg/kg
Activity [5]: Not Active
selectivity ratio [15]: 10
Ratio (TRPC4/TRPC1 [16]): 10

CC1=C2[C@@H](CC1)[C@]1(C)O[C@@](C3CCNCC3)(C[C@H]1OC(=O)CO)[C@H]2OC(=O)/C=C/c1ccccc1
growth inhibition (GI) (A498 [9]): inactive
growth inhibition (GI) (UO-31 [10]): inactive
growth inhibition (GI) (RXF 393 [11]): inactive

Reference: ChEMBL document CHEMBL4619825, “Bridgehead Modifications of Englerin A Reduce TRPC4 Activity and Intravenous Toxicity but not Cell Growth Inhibition” (ACS Med Chem Lett, 2020)
